Measurements from ChEMBL document CHEMBL1275590, “Novel arylimidamides for treatment of visceral leishmaniasis” (Antimicrob Agents Chemother, 2010).

Assays:
Conditions in all cases: in vivo
[1] = test system: Mus musculus; test: Toxicity in BALB/c mouse assessed as tendency to startle at 50 mg/kg/day, ip administered for five days; type: organism-based; set-up: route intraperitoneal
Method in brief: (§1)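 Acute overt toxicity was checked in uninfected female BALB/c mice before the efficacy work. Compounds were given intraperitoneally once daily for 5 days, and mice were watched for clinical signs such as ruffled fur, hypoactivity, tremors, ataxia and startle, and for survival.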

[2] = test system: Mus musculus; test: Toxicity in BALB/c mouse assessed as tremor at 50 mg/kg/day, ip administered for five days; type: organism-based; set-up: route intraperitoneal; method in brief: as §1
[3] = Volume of distribution in Swiss Webster mouse at 4.9 mg/kg, iv by HPLC-MS/MS analysis; type: ADME, organism-based; set-up: dose 4.9 mg/kg, route intravenous
Method in brief: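 Male Swiss Webster mice (n = 3 per time point) got a single tail-vein bolus over ~10 to 20 s, 5 ml/kg. Compound was dissolved in sterile water at 2× and diluted 1:1 with 2× saline. Terminal blood was taken from 5 min to 72 h, and plasma was quantified by HPLC-MS/MS. Vss came from noncompartmental analysis.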

[4] = Tmax in Swiss Webster mouse at 16.5 mg/kg, po by HPLC-MS/MS analysis; type: ADME, organism-based; set-up: dose 16.5 mg/kg, route oral
Method in brief: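 Male Swiss Webster mice (n = 3 per time point), single dose by oral gavage (sterile water solution) or tail-vein bolus i.v. (water diluted 1:1 with 2× saline, over ~10–20 s); dose volume 5 ml/kg. Terminal blood sampled from 5 min to 72 h postdose; plasma quantified by HPLC-MS/MS (positive-ion SRM). Noncompartmental analysis gave Cmax, Tmax, AUC0-∞, CL, Vss; bioavailability from p.o. versus i.v. exposure.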

[5] = test system: Mus musculus; test: Toxicity in BALB/c mouse at 150 mg/kg/day, po administered for five days measured on day 5; type: organism-based; set-up: route oral
Method in brief: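 Five-day repeat-dose study in female BALB/c mice (n = 5 per dose level): oral dosing once daily for five consecutive days in sterile water prepared fresh daily under yellow light, 20 ml/kg. Vehicle controls received sterile water only. Clinical observations and body weights were recorded, with blood for hematology and serum chemistry taken on day 6 before necropsy. A veterinary pathologist examined formalin-fixed tissues.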

[6] = test system: Mus musculus; test: Toxicity in BALB/c mouse assessed as decrease in body weight at 150 mg/kg/day, po administered for five days; type: organism-based; set-up: route oral
Method in brief: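 Female BALB/c mice (n = 5 per dose), dosed once daily for 5 consecutive days p.o. (20 ml/kg) or i.v. (10 ml/kg) with compound in sterile water, prepared fresh daily under yellow light. Vehicle controls n = 5 per route. Clinical observations, body weights, serum chemistry and hematology on day 6 before necropsy; histopathology of formalin-fixed tissues. Chemistry analysed by one-way ANOVA with Dunnett's posttest.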

[7] = test system: Mus musculus; test: Hepatotoxicity in BALB/c mouse assessed as AST level in serum at 10 mg/kg/day, iv administered for five days (Rvb= 65 U/L); type: toxicity, organism-based; set-up: route intravenous
[8] = test system: Mus musculus; test: Toxicity in BALB/c mouse at 50 mg/kg/day, po administered for five days; type: organism-based; set-up: route oral
[9] = test system: Mus musculus; test: Toxicity in BALB/c mouse assessed as hypoactivity at 50 mg/kg/day, ip administered for five days; type: organism-based; set-up: route intraperitoneal

CCOc1cc(NC(=N)c2ccccn2)ccc1-c1ccc(-c2ccc(NC(=N)c3ccccn3)cc2OCC)o1
Activity [1]: Toxic | Activity [2]: Toxic | Vd [3]: 22 L/kg | Tmax [4]: 2 h | Activity [5]: Toxic | Activity [6]: Toxic | Activity [7]: 80 U/L

CC(C)Oc1cc(NC(=N)c2ccccn2)ccc1-c1ccc(-c2ccc(NC(=N)c3ccccn3)cc2OC(C)C)o1
Activity [8]: Non-toxic | Activity [9]: Toxic
